Reference: ChEMBL document CHEMBL2157871, “Identification of a novel and orally available benzimidazole derivative as an NPY Y5 receptor antagonist with in vivo efficacy” (Bioorg Med Chem Lett, 2012)
pIC50: −log10 of the molar value.

Key:
[1] = molecular target: T1, Neuropeptide Y receptor type 5 (Mus musculus, UniProt O70342); assay: Displacement of [125I]PYY from mouse NPY Y5 receptor
T1 sequence (O70342 whole entry): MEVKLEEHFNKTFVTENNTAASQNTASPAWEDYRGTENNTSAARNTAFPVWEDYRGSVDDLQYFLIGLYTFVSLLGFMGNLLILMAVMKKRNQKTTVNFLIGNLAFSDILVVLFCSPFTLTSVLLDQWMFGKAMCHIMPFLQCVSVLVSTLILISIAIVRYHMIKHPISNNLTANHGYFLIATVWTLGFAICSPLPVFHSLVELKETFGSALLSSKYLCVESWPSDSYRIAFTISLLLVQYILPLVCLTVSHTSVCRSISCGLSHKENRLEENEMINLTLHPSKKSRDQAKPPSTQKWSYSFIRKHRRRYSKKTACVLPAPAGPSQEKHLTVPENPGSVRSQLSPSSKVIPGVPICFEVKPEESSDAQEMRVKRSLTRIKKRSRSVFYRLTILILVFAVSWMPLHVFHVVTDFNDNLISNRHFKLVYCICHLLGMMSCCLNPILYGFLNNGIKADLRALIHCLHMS
How it was run: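 Competition binding at mouse NPY Y5 receptors with 125I-PYY as ligand. IC50 is the concentration giving 50% inhibition of total specific binding, taken as the mean of two or more independent assays.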

Cytochrome P450 1A2 = molecular target: T2, Cytochrome P450 1A2 (Homo sapiens, UniProt P05177); assay: Inhibition of CYP1A2; assay type: ADME
T2 sequence (P05177 whole entry): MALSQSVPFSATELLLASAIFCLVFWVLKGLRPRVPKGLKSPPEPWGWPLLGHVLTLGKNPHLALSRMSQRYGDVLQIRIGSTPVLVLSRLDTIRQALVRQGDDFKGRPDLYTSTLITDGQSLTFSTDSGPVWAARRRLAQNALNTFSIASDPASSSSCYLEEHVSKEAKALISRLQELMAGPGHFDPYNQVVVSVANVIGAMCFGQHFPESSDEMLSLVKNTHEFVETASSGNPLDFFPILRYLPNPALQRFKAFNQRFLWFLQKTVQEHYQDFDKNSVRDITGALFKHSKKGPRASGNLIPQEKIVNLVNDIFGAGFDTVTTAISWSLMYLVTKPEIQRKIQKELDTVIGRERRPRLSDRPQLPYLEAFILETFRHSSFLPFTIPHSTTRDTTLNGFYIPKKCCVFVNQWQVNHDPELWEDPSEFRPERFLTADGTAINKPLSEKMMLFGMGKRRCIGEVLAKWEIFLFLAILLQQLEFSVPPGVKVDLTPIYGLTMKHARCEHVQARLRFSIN

Cytochrome P450 2C19 = Cytochrome P450 2C19 (Homo sapiens, UniProt P33261); assay: Inhibition of CYP2C19; assay type: ADME
Cytochrome P450 2C19, sequence (P33261 whole entry): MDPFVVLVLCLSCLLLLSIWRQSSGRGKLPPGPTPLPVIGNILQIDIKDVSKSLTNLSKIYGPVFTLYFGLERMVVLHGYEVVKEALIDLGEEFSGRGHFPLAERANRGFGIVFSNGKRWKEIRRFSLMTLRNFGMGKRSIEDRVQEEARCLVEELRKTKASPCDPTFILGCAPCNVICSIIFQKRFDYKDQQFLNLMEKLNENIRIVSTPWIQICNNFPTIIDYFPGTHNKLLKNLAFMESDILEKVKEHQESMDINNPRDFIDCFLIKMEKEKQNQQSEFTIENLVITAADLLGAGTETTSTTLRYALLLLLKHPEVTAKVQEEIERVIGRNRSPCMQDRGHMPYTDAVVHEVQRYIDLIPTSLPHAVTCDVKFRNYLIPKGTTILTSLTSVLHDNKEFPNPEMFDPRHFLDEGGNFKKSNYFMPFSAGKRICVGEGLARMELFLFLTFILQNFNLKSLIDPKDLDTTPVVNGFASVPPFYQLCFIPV

Cytochrome P450 2C9 = Cytochrome P450 2C9 (Homo sapiens, UniProt P11712); assay: Inhibition of CYP2C9; assay type: ADME
Cytochrome P450 2C9, sequence (P11712 whole entry): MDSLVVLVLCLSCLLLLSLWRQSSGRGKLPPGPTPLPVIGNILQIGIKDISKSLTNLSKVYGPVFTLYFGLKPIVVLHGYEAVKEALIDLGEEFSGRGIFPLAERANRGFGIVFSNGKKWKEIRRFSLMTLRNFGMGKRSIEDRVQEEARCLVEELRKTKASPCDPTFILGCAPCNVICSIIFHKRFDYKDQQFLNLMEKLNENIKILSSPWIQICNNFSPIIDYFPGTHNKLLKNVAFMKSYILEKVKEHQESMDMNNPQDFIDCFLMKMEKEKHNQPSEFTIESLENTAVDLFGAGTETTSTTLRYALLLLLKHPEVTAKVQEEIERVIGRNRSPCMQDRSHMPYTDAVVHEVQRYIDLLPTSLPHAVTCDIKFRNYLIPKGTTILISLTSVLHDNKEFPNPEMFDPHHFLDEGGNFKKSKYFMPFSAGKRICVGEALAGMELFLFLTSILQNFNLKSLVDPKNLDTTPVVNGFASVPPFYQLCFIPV

Cytochrome P450 2D6 = Cytochrome P450 2D6 (Homo sapiens, UniProt P10635); assay: Inhibition of CYP2D6; assay type: ADME
Cytochrome P450 2D6, sequence (P10635 whole entry): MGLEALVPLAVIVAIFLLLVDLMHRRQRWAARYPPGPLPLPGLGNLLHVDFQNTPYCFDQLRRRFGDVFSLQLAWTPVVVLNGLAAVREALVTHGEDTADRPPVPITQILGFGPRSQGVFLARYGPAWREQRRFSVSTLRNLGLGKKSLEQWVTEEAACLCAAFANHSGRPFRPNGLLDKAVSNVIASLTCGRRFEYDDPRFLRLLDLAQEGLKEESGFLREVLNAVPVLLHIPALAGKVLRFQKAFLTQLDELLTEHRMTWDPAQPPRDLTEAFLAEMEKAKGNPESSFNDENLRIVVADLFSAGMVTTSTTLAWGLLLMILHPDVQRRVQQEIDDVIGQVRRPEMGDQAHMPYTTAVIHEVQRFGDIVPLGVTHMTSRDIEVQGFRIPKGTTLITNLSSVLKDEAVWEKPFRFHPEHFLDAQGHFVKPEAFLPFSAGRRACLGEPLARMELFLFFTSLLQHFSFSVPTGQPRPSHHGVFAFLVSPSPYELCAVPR

Cytochrome P450 3A4 = Cytochrome P450 3A4 (Homo sapiens, UniProt P08684); assay: Inhibition of CYP3A4; assay type: ADME
Cytochrome P450 3A4, sequence (P08684 whole entry): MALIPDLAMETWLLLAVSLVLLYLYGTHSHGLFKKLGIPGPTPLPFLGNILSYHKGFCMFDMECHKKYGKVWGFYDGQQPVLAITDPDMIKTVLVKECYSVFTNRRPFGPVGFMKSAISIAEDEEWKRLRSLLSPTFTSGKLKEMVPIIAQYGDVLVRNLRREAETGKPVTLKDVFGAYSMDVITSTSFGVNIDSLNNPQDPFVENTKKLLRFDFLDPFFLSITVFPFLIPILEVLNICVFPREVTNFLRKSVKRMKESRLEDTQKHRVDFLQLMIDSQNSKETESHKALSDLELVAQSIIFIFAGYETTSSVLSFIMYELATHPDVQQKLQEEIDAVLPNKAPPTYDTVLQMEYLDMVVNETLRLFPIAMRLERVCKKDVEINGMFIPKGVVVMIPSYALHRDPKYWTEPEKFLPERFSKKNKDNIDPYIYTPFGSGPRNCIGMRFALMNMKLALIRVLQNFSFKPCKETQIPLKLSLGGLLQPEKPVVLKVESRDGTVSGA

[2] = Kinetic solubility of the compound in 1%DMSO at pH 6.8; assay type: physicochemical; conditions: read-out: Kinetic_solubility
How it was run: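 Kinetic solubility measured at pH 6.8 from a 1% DMSO solution.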

[3] = Metabolic stability in human liver microsomes assessed as compound remaining after 30 mins; assay type: ADME, Microsome; conditions: read-out: Stability
How it was run: (§1)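 Human or rat liver microsomes incubated with compound for 30 min. Result given as percent of parent compound remaining.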

[4] = Metabolic stability in rat liver microsomes assessed as compound remaining after 30 mins; assay type: ADME, Microsome; conditions: read-out: Stability; how it was run: as §1
Mus musculus [5] = assay: Antiobesity activity in DIO mouse assessed as decrease in [cPP(1 to 7),NPY(19 to 23),Ala(31),Alb(32),Gln(34)]-induced food intake at 12.5 mg/kg, po administered 1 hr prior to [cPP(1 to 7),NPY(19 to 23),Ala(31),Alb(32),Gln(34)]-induction measured at 2 hrs relative to vehicle-treated control; assay type: functional; set-up: scale not given: the % may be the effect or the level left
Mus musculus [6] = assay: Antiobesity activity in DIO mouse assessed as decrease in [cPP(1 to 7),NPY(19 to 23),Ala(31),Alb(32),Gln(34)]-induced food intake at 12.5 mg/kg, po administered 1 hr prior to [cPP(1 to 7),NPY(19 to 23),Ala(31),Alb(32),Gln(34)]-induction measured at 4 hrs relative to vehicle-treated control; assay type: functional; set-up: scale not given: the % may be the effect or the level left
How it was run: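 Diet-induced obese mice dosed orally at 12.5 mg/kg 1 h before icv injection of a Y5-selective agonist (0.1 nmol). Cumulative food intake recorded over the following 4 h.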

pIC50 [1] | INH (Cytochrome P450 1A2) [µM] | INH (Cytochrome P450 2C19) [µM] | INH (Cytochrome P450 2C9) [µM] | INH (Cytochrome P450 2D6) [µM] | INH (Cytochrome P450 3A4) [µM] | solubility kinetic [2] | remaining at 0.5 h [3] [%] | remaining at 0.5 h [4] [%] | SMILES | Activity (Mus musculus [5]) [%] | Activity (Mus musculus [6]) [%]
8.30 | > 20 | > 20 | > 20 | > 20 | > 20 | > 50 µM | 21.9 | 21.1 | CCCS(=O)(=O)c1ccc2nc(N3CCN(C)C(c4ccccc4)C3)[nH]c2c1 (configuration not stated) | – | –
9.22 | > 20 | 19 | > 20 | > 20 | > 20 | > 50 µM | 77.9 | 45.9 | CCCS(=O)(=O)c1ccc2nc(N3CCOC(c4ccccc4)C3)[nH]c2c1 (configuration not stated) | – | –
8.17 | > 20 | > 20 | > 20 | > 20 | > 20 | > 50 µM | 64.4 | 44 | CCCS(=O)(=O)c1ccc2[nH]c(N3CCNC(c4ccccc4)C3)nc2c1 (configuration not stated) | – | –
9.54 | > 20 | 12 | 9.4 | 13 | 6.9 | 19.1 µM | 45.2 | 2.2 | CCCS(=O)(=O)c1ccc2nc(N3CCCC(c4ccccc4)C3)[nH]c2c1 (configuration not stated) | – | –
7.80 | > 20 | > 20 | > 20 | > 20 | > 20 | > 50 µM | 66.1 | 7.5 | CCCS(=O)(=O)c1ccc2[nH]c(C3CN(c4ccccc4)CCO3)nc2c1 (configuration not stated) | – | –
6.71 | > 20 | > 20 | > 20 | > 20 | > 20 | > 50 µM | 81.1 | 62 | CCCS(=O)(=O)c1ccc2nc(C3CCC(=O)N(c4ccccc4)C3)[nH]c2c1 (configuration not stated) | – | –
9.37 | > 20 | > 20 | > 20 | > 20 | > 20 | > 50 µM | 89 | 76.1 | CCS(=O)(=O)c1ccc2nc(N3CCOC(c4ccccc4)C3)[nH]c2c1 (configuration not stated) | 56 | 42.7
8.88 | 15 | 19 | > 20 | > 20 | 16 | > 50 µM | 87 | 49.5 | CC(C)S(=O)(=O)c1ccc2nc(N3CCOC(c4ccccc4)C3)[nH]c2c1 (configuration not stated) | – | –
8.37 | > 20 | > 20 | > 20 | > 20 | 14 | 10.7 µM | 78.5 | 56.4 | CC(C)(C)S(=O)(=O)c1ccc2[nH]c(N3CCOC(c4ccccc4)C3)nc2c1 (configuration not stated) | – | –
9.55 | > 20 | > 20 | 17 | > 20 | 9.3 | 43.2 µM | 55.1 | 2.4 | CC(C)CS(=O)(=O)c1ccc2[nH]c(N3CCOC(c4ccccc4)C3)nc2c1 (configuration not stated) | – | –
9.14 | 17 | 1.7 | 4.5 | 5.5 | 2.3 | 3.7 µM | 81.7 | 67.9 | O=S(=O)(c1ccc2nc(N3CCOC(c4ccccc4)C3)[nH]c2c1)C(F)(F)F (configuration not stated) | – | –
9.68 | > 20 | > 20 | > 20 | > 20 | 15 | > 50 µM | 85 | 63.5 | O=S(=O)(CC(F)(F)F)c1ccc2[nH]c(N3CCOC(c4ccccc4)C3)nc2c1 (configuration not stated) | – | –
8.84 | 18 | 17 | 11 | 18 | 8.2 | 11.6 µM | 60.2 | 37.8 | CC(C)(C(F)(F)F)S(=O)(=O)c1ccc2nc(N3CCOC(c4ccccc4)C3)[nH]c2c1 (configuration not stated) | – | –
8.98 | > 20 | > 20 | > 20 | > 20 | > 20 | > 50 µM | 92.4 | 87.1 | CCS(=O)(=O)c1ccc2[nH]c(N3CCOC(c4ccc(F)cc4)C3)nc2c1 (configuration not stated) | – | –
9.07 | 9.2 | 9.1 | > 20 | 18 | 13 | 38.1 µM | 94.6 | 87.2 | CCS(=O)(=O)c1ccc2[nH]c(N3CCOC(c4ccc(Cl)cc4)C3)nc2c1 (configuration not stated) | – | –
9.10 | > 20 | 17 | > 20 | > 20 | > 20 | 21.6 µM | 87.8 | 34 | CCS(=O)(=O)c1ccc2[nH]c(N3CCOC(c4ccc(C)cc4)C3)nc2c1 (configuration not stated) | – | –
8.52 | > 20 | > 20 | > 20 | > 20 | > 20 | > 50 µM | 81 | 48 | CCS(=O)(=O)c1ccc2[nH]c(N3CCOC(c4ccc(OC)cc4)C3)nc2c1 (configuration not stated) | – | –
– | – | – | – | – | – | – | – | – | CCS(=O)(=O)c1ccc2[nH]c(N3CCO[C@H](c4ccccc4)C3)nc2c1 | 67.2 | 71
9.00 | > 20 | > 20 | 17 | > 20 | 14 | 15.4 µM | 74.9 | 19.2 | CCCS(=O)(=O)c1ccc2[nH]c(N3CCC(c4ccccc4)C3)nc2c1 (configuration not stated) | – | –
7.76 | > 20 | 20 | > 20 | > 20 | > 20 | > 50 µM | 65 | 74 | CCCS(=O)(=O)c1ccc2[nH]c(C3CCOC(c4ccccc4)C3)nc2c1 (mixture of isomers) | – | –
8.34 | – | – | – | – | – | 1.6 µg/mL | – | – | CC(C)(C)S(=O)(=O)N[C@H]1CC[C@H](C(=O)Nc2ccc(C(F)(F)F)cn2)CC1 [VELNEPERIT] | – | –
